The results in this text go back to PubChem BioAssay.

Assay [1] can be described thus: reducers of endogenous Her2 protein level, primary screen, SKBR3 breast tumor cells, AlphaScreen, ATP viability (AID 461).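 On Her2 level: lower value means less Her2 protein in the cells.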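 On viability: percent of carrier control wells set as 100% viability.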 Particulars: 18-24 h, measured here: SKBR3 viability, ATP luminescence, at 10 µM.
Assay [2] concerns the target Receptor tyrosine-protein kinase erbB-2 (Homo sapiens) (UniProt P04626). The description is as above. Particulars: 18-24 h, at 10 µM, stronger effect = lower value.
Assay [3] can be described thus: SK-BR-3 cell growth inhibitors, pilot screen, 24 h, human (AID 572;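 active means viability at or below 10% of carrier control in both of two separate runs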;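 further: compound exposure lasted between 18 and 24 h rather than exactly 24 h; 100% = carrier-treated control wells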). The settings on record: SK-BR-3 viability, CellTiter-Glo luminescence, at 10 µM, stronger effect = lower value. Background: ATP-based viability assays read luminescence as a measure of living cells.
Assay [4] can be described thus: HUVEC growth inhibition – cell-based, human, primary screen (AID 575;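 active means viability at or below 30% in both replicate assays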;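 further: 100% = median of untreated cell wells with 0.1% DMSO on each plate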). Particulars: HUVEC proliferation, CellTiter-Glo luminescence, 72 h; at 10 µM; stronger effect = lower value. Summed up: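 Assay system: Primary human umbilical vein endothelial cells | Quantity: 1250 cells per well | Medium: Supplemented EBM, 2% fetal bovine serum | Detection: CellTiter-Glo luminescence measuring cellular ATP | Read-out: % viability vs DMSO wells | Plate: Collagen-coated 384-well format | Times: 72 h exposure, 37 °C, 5% CO2, 30 min RT equilibration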

A short description of assay [5]: growth inhibitors of H69AR lung tumor, primary screen, human, duplicate replicates (AID 580;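 active means viability at or under a set limit in both replicates, limit being median viability minus 3 SD, cut at about 48% in these data, passing the limit was not always enough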;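 further: 100% = mean luminescence of untreated wells and 0% = no signal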). Particulars: H69AR lung tumor cells viability, ATP luminescence, 72 h; at 10 µM; stronger effect = lower value.
Assay [6] in a line: reversal of MRP1-mediated doxorubicin resistance, pilot screen, H69AR cells, doxorubicin co-treatment (AID 601;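 active means viability loss from added drug above about 55%, and viability with drug at most 40%, in both replicates, limit read from the data, passing the limit was not always enough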). Particulars: CellTiter-Glo, 72 h, at 10 µM; for differential viability (reversal): stronger effect = higher value.
A short description of assay [7]: 384-well plate pilot, post-Golgi transport modulator project, inhibition of yeast transport mutant growth (AID 636; in the data active means inhibition above about 31%). The settings on record: absorbance 615 nm, about 18 h, stronger effect = higher value.
Assay [8] can be described thus: growth suppression of yeast trafficking mutant, preliminary HTS, modulators of trafficking downstream of Golgi apparatus project, 1536-format plate, OD 615 nm (AID 637; in the data active means inhibition above about 30%). Particulars: yeast transport mutant growth, absorbance 615 nm, 18 h; stronger effect = higher value.
[9] abbreviates: H69AR cells + 2 uM doxorubicin, measured here: viability with 2 uM doxorubicin, stronger effect = lower value.
The mark [10] stands for this setting: H69AR cells, compound alone cytotoxicity.

The source made the active and inactive calls.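 How the source made its calls, unless noted: active means Her2 level under about 52% in both replicate screens, with viability over 70% of control (limit read from the data); inconclusive means Her2 under the limit in one screen only, or viability under 70%; inactive means Her2 level above the set limit.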

Receptor tyrosine-protein kinase erbB-2 (Homo sapiens), sequence (P04626 whole entry, looked up): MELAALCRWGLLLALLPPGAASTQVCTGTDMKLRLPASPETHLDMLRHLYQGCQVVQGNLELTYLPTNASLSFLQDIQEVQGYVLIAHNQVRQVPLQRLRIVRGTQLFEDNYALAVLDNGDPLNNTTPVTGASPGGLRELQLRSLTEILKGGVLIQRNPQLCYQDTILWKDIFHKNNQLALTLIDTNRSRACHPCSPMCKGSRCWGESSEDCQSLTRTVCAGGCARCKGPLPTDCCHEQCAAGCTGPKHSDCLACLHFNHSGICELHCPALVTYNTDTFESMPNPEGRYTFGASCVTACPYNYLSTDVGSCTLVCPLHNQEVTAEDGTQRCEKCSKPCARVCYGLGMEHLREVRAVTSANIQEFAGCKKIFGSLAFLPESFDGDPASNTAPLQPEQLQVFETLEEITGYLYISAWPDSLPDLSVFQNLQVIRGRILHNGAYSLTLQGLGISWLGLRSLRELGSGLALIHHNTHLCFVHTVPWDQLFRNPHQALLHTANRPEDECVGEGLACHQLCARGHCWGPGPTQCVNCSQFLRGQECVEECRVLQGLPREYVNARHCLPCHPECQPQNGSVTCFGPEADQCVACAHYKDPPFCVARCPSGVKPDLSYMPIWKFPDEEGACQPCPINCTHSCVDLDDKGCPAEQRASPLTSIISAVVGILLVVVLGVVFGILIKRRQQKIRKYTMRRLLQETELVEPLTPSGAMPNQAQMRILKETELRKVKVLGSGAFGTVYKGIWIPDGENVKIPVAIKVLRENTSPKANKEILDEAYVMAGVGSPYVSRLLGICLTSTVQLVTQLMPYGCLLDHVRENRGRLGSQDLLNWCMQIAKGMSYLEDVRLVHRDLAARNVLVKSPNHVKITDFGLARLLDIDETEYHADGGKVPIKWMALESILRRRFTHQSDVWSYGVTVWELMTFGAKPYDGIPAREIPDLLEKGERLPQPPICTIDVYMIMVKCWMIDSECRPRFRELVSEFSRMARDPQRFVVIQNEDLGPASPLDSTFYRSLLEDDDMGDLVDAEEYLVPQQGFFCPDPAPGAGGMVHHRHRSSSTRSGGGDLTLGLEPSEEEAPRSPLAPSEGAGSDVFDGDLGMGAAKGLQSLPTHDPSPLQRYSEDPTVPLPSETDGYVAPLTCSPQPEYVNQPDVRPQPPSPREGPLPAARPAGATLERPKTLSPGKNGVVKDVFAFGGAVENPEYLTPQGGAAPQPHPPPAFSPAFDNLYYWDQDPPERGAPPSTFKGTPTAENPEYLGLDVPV

The term viability denotes a read-out of living cells in per cent, often relative to untreated cells. A word on the inhibition: it is the relative decrease from the control value, in per cent. As for `O=C(NC1CCCCCC1)C1CCCN(S(=O)(=O)c2cccs2)C1` (stereo not given), the viability in assay [1] is 90%; in assay [3], 90% (inactive); in assay [4], 101% (inactive); in assay [5] it was 105% (inactive); in assay [6] (setting [9]), 87.8%; in assay [6] (setting [10]), 105%. The Her2 level in assay [2] is 118% (inactive). The differential viability (reversal) in assay [6] (H69AR cells + 2 uM doxorubicin) is 17.6% (inactive). For the same molecule, the inhibition is -0.92% (inactive) in assay [7] and -6.5% (inactive) in assay [8].
For the molecule `CC1Cc2ccccc2N1C(=O)COC(=O)Cn1nnc(-c2ccccc2)n1` (stereo not given), the viability in assay [1] is 110%; in assay [3], 110% (inactive); in assay [4] it was 88.5% (inactive); in assay [5] it was 81% (inactive); in assay [6] (setting [9]), 73.6%; in assay [6] (setting [10]), 81%. Besides, the Her2 level in assay [2] is 92.5% (inactive). The differential viability (reversal) in assay [6] (H69AR cells + 2 uM doxorubicin) was 7.38% (inactive). For the same molecule, the inhibition in assay [7] is -5.27% (inactive); in assay [8], 3.65% (inactive).
`CCn1c(CNc2ccc(C)cc2)nnc1SCC(=O)NCc1ccccc1`: the viability in assay [1] is 89%; in assay [3], 89% (inactive); in assay [4], 91.1% (inactive); in assay [5], 86.6% (inactive); in assay [6] (setting [9]), 87.6%; in assay [6] (setting [10]), 86.6%. Further, the Her2 level in assay [2] is 100% (inactive). Also, the differential viability (reversal) in assay [6] (H69AR cells + 2 uM doxorubicin) was -0.975% (inactive). Further, the inhibition in assay [7] was 0.13% (inactive); in assay [8], 3.93% (inactive).
For `C/C(=C\C(=O)O)CC(=O)O`, the viability in assay [1] was 100%; in assay [3], 100% (inactive); in assay [4], 98% (inactive); in assay [5], 84.5% (inactive); in assay [6] (setting [9]) it was 100%; in assay [6] (setting [10]) it was 84.5%. Besides, the Her2 level in assay [2] was 119% (inactive). Moreover, the differential viability (reversal) in assay [6] (H69AR cells + 2 uM doxorubicin) was -15.7% (inactive). Moreover, the inhibition in assay [7] was -7.5% (inactive); in assay [8] it was 5.25% (inactive).
As for `CN(C)/C=C1\N=C(c2ccc(Cl)cc2Cl)OC1=O`, the viability in assay [1] is 102%; in assay [3], 102% (inactive); in assay [4], 92.7% (inactive); in assay [5] it was 95.9% (inactive); in assay [6] (setting [9]) it was 76.3%; in assay [6] (setting [10]) it was 95.9%. Besides, the Her2 level in assay [2] is 108% (inactive). In addition, the differential viability (reversal) in assay [6] (H69AR cells + 2 uM doxorubicin) is 19.6% (inactive). The inhibition in assay [7] is -3.29% (inactive); in assay [8], -3.97% (inactive).
Turning to `CN(C)c1ccc(C(=O)OCC(=O)NC2CCCCC2)cc1`, the viability in assay [1] was 106%; in assay [3], 106% (inactive); in assay [4], 98.1% (inactive); in assay [5], 91.5% (inactive); in assay [6] (setting [9]), 82.9%; in assay [6] (setting [10]), 91.5%. Also, in assay [2], the Her2 level was 97% (inactive). The differential viability (reversal) in assay [6] (H69AR cells + 2 uM doxorubicin) is 8.63% (inactive). Moreover, the inhibition in assay [7] is -5.6% (inactive); in assay [8], 5.81% (inactive).
Turning to `Cc1[nH]n(C(N)=S)c(=O)c1C(c1ccccc1)C(C#N)C#N` (stereo not given), the viability in assay [1] is 96.5%; in assay [3], 96.5% (inactive); in assay [4], 70.8% (inactive); in assay [5], 91.6% (inactive); in assay [6] (setting [9]), 92.4%; in assay [6] (setting [10]), 91.6%. Also, the Her2 level in assay [2] was 152% (inactive). Further, the differential viability (reversal) in assay [6] (H69AR cells + 2 uM doxorubicin) is -0.72% (inactive). The inhibition is 3.46% (inactive) in assay [7] and 20.2% (inactive) in assay [8].
Regarding `S=C(NCC1CCCO1)n1nnc2ccccc21` (stereo not given), the viability in assay [1] was 121%; in assay [3], 121% (inactive); in assay [4], 66.2% (inactive); in assay [5], 74.8% (inactive); in assay [6] (setting [9]), 74.1%; in assay [6] (setting [10]), 74.8%. Further, the Her2 level in assay [2] was 49% (active). Further, the differential viability (reversal) in assay [6] (H69AR cells + 2 uM doxorubicin) is 0.715% (inactive). Also, the inhibition in assay [7] was -1.07% (inactive); in assay [8], -0.95% (inactive).
Consider `CC(=O)c1c(C)[nH]c(C(=O)OCc2nnc(-c3ccccc3)o2)c1C`, for which the viability was 92% in assay [1]; 92% (inactive) in assay [3]; 70.4% (inactive) in assay [4]; 72.6% (inactive) in assay [5]; 78.3% in assay [6] (setting [9]); 72.6% in assay [6] (setting [10]). The Her2 level in assay [2] is 96.5% (inactive). For the same molecule, the differential viability (reversal) in assay [6] (H69AR cells + 2 uM doxorubicin) was -5.71% (inactive). Moreover, the results for the inhibition in assay [7] and in assay [8] were 0% (inactive) and 26.7% (inactive), respectively.
For `COC(=O)c1cc(Oc2ccc(C(=O)OC)cc2N)cc(C(=O)OC)c1`, the viability in assay [1] is 95%; in assay [3], 95% (inactive); in assay [4] it was 99.1% (inactive); in assay [5] it was 96.5% (inactive); in assay [6] (setting [9]) it was 99.2%; in assay [6] (setting [10]) it was 96.5%. For the same molecule, in assay [2], the Her2 level is 100% (inactive). For the same molecule, the differential viability (reversal) in assay [6] (H69AR cells + 2 uM doxorubicin) is -2.62% (inactive). Besides, the inhibition in assay [7] is -1.32% (inactive); in assay [8] it was -5.82% (inactive).
Take `CCOC(=O)C1CCN(c2nc3ccccc3nc2C(C#N)C(=O)OC(C)C)CC1` (stereo not given): the viability in assay [1] was 95%; in assay [3] it was 95% (inactive); in assay [4], 83.9% (inactive); in assay [5] it was 84.2% (inactive); in assay [6] (setting [9]), 87.6%; in assay [6] (setting [10]) it was 84.2%. Moreover, the Her2 level in assay [2] is 124% (inactive). Further, in assay [6] (H69AR cells + 2 uM doxorubicin), the differential viability (reversal) was -3.45% (inactive). For the same molecule, the inhibition in assay [7] was 1.37% (inactive); in assay [8], 4.6% (inactive).
Consider `CCNCc1cc2cc(C)ccc2[nH]c1=O`, for which the viability in assay [1] was 106%; in assay [3], 106% (inactive); in assay [4] it was 80.6% (inactive); in assay [5] it was 82.7% (inactive); in assay [6] (setting [9]), 90.6%; in assay [6] (setting [10]) it was 82.7%. Moreover, the Her2 level in assay [2] is 99% (inactive). The differential viability (reversal) in assay [6] (H69AR cells + 2 uM doxorubicin) was -7.93% (inactive). Also, the results for the inhibition in assay [7] and in assay [8] were -8.78% (inactive) and -7% (inactive), respectively.
In the case of `CC(C)(C)n1nnnc1C(c1cccc(C#N)c1)N1CCC(Cc2ccccc2)CC1` (stereo not given), the viability was 87.5% in assay [1]; 87.5% (inactive) in assay [3]; 114% (inactive) in assay [4]; 86.1% (inactive) in assay [5]; 86.6% in assay [6] (setting [9]); 86.1% in assay [6] (setting [10]). Further, the Her2 level in assay [2] was 86% (inactive). In addition, the differential viability (reversal) in assay [6] (H69AR cells + 2 uM doxorubicin) was -0.44% (inactive). For the same molecule, the inhibition was -0.79% (inactive) in assay [7] and 1.77% (inactive) in assay [8].
Consider `O=C(Cn1c(C(=O)NCC2CCCO2)cc2sccc21)c1ccccc1` (stereo not given), for which the viability in assay [1] is 94.5%; in assay [3] it was 94.5% (inactive); in assay [4], 101% (inactive); in assay [5] it was 90.3% (inactive); in assay [6] (setting [9]) it was 83.2%; in assay [6] (setting [10]), 90.3%. Also, the Her2 level in assay [2] was 100% (inactive). In addition, the differential viability (reversal) in assay [6] (H69AR cells + 2 uM doxorubicin) was 7.12% (inactive). Moreover, the inhibition is -1.56% (inactive) in assay [7] and -5.56% (inactive) in assay [8].
